Source: PubChem BioAssay AID504413 (Broad Institute, 2011)
Results filed as inconclusive are left out. Activity calls are given as the source filed them.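 How the source made its calls: active means in every test run, the fitted curve rises past 10% of the positive control effect within the tested doses; inconclusive means runs disagree, or a flat fit at moderate level, or poor fit; inactive means all runs inactive, including signal going the wrong way.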

Tested on: MEF A1-2A-BIM cells, caspase-3/7 Glo luminescence
Test: apoptosis induction in A1-BIM primed fibroblasts – cell-based, A1-2A-BIM MEF, luminescence, dry powder, A1 inhibitor project, dose response (AID 504413)
Details: not given
Summary of the method: (§1)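 Technique: Caspase-3/7 Glo luminescence. Assay system: mouse embryonic fibroblasts co-expressing A1-2A-BIM, primed for A1 dependence. Quantity: 2500 MEF cells/well. Medium: RPMI-1640, 10% FBS. Timing: 37 °C compound 3 h, room-temperature reagent 1 h.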

Structure (SMILES) | AC10 [µM]
Cn1c(=O)c([N+](=O)[O-])c(Cl)c2ccccc21 | 2.6
Cc1ccc(S(=O)(=O)c2c([N+](=O)[O-])c(=O)n(C)c3ccccc23)cc1 | 7.02
Cn1c(=O)c([N+](=O)[O-])c(Sc2ccccn2)c2ccccc21 | 3.78
COCCn1c(=O)c([N+](=O)[O-])c(Cl)c2ccccc21 | 1.9
Cc1ccc(Sc2c([N+](=O)[O-])c(=O)n(C)c3ccccc23)cc1 | 7.28

Tested on: not listed separately
Test: as above
Details: MEF A1-2A-BIM cells, caspase-3/7 Glo luminescence; hits give high values
Summary of the method: as §1

Structure (SMILES) | max activity
COc1ccc(CCNc2nc(N3CCCC3)nc(N3CCCC3)n2)cc1OC | 4.48% (inactive)
Cc1ccc(Sc2c(Sc3ccc(C)cc3)c3ccccc3n(C)c2=O)cc1 | 0.915% (inactive)
Cn1c(=O)c(Sc2ccccn2)c(Sc2ccccn2)c2ccccc21 | -0.138% (inactive)
COc1c([N+](=O)[O-])c(=O)n(C)c2ccccc12 | -4.02% (inactive)
COc1ccc(CCNc2nc(N3CCOCC3)nc(N3CCOCC3)n2)cc1OC | -1.95% (inactive)
Cc1ccc(Sc2c(Sc3ccc(C)cc3)c3ccccc3n(Cc3ccccc3)c2=O)cc1 | 6.71% (inactive)
COc1nc2ccccc2c(Sc2ccc(C)cc2)c1[N+](=O)[O-] | -2.09% (inactive)
COc1nc2ccccc2c(Cl)c1[N+](=O)[O-] | -3.3% (inactive)
C/C(=N\Nc1nc(N2CCCCC2)nc(N2CCCCC2)n1)c1ccc(F)cc1 | 0.285% (inactive)
O=c1[nH]c2ccccc2c(O)c1[N+](=O)[O-] | 0.403% (inactive)
COCCn1c(=O)c(Sc2ccc(C)cc2)c(Sc2ccc(C)cc2)c2ccccc21 | 4.03% (inactive)
CCn1c(=O)c(Sc2ccc(C)cc2)c(Sc2ccc(C)cc2)c2ccccc21 | 3.42% (inactive)
COc1ccc(N2CCN(c3nc(NCCc4ccc(OC)c(OC)c4)nc(N4CCOCC4)n3)CC2)cc1 | -3.19% (inactive)
O=C(COc1ccc(Cl)cc1Cl)NNc1nc(N2CCOCC2)nc(N2CCOCC2)n1 | -3.81% (inactive)
